Values after ≈ are worked out from the molar mass of the structure shown.
What was measured:
Assay type in all cases: functional
Aspergillus fumigatus [1] = experiment: Ratio of MFC to MIC for Aspergillus fumigatus
In short: (§1)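 MFC: 0.1 ml from each MIC tube was spread on agar and colonies were counted after 48 h at 35 °C. MFC is the lowest concentration killing 99.9% of the inoculum. The MFC/MIC ratio was then calculated to classify activity as fungistatic or fungicidal.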

Staphylococcus aureus [2] = experiment: Antibacterial activity against Staphylococcus aureus ATCC 25923 after 18 to 24 hrs
Pseudomonas aeruginosa [3] = experiment: Antibacterial activity against Pseudomonas aeruginosa ATCC 27853 after 18 to 24 hrs
Candida albicans [4] = experiment: Antifungal activity against Candida albicans after 48 hrs by two fold dilution technique
In short: (§2)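 Broth MIC. Broth with log two-fold serial dilutions of compound was inoculated with about 1.6 × 10⁴–6 × 10⁴ c.f.u./ml of fungus and incubated 48 h at 35 °C. MIC is the lowest concentration arresting fungal growth.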

Staphylococcus aureus [5] = experiment: Antibacterial activity against Staphylococcus aureus ATCC 25923 after 24 hrs by disc diffusion method
In short: (§3)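 Agar disc diffusion. A standard inoculum of […] c.f.u./ml (0.5 McFarland) was spread evenly on agar. 6 mm Whatman no. 1 paper discs, dry-heat sterilized (140 °C, 1 h), were soaked in test compound and placed on nutrient agar. Plates were inverted and incubated 24 h at 37 °C. Read-out: diameter of the inhibition zone.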

Klebsiella pneumoniae [6] = experiment: Antibacterial activity against Klebsiella pneumoniae after 18 to 24 hrs
Streptococcus pyogenes [7] = experiment: Antibacterial activity against Streptococcus pyogenes after 24 hrs by disc diffusion method; in short: as §3
[8] = test system: Trichophyton mentagrophytes; experiment: Ratio of MFC to MIC for Trichophyton mentagrophytes; in short: as §1
Candida albicans [9] = experiment: Antifungal activity against Candida albicans after 48 hrs by disk diffusion method
In short: (§4)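 Agar well diffusion with compounds in DMSO. The dish was lawned with a saline spore suspension, excess decanted, and dried 1 h at 37 °C. Wells were punched. Read-out: inhibition zone in mm. Griseofulvin served as standard and DMSO as negative control.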

Escherichia coli [10] = experiment: Antibacterial activity against Escherichia coli ATCC 25922 after 18 to 24 hrs
Streptococcus pyogenes [11] = experiment: Antibacterial activity against Streptococcus pyogenes after 24 hrs by two fold dilution technique
In short: (§5)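 Broth dilution MIC. Nutrient broth held log two-fold serial dilutions of compound and was inoculated with about 5 × 10⁵ c.f.u./ml of actively dividing bacteria. Incubation was 24 h at 37 °C, with growth checked visually and spectrophotometrically. MIC is the lowest concentration arresting growth.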

Staphylococcus aureus [12] = experiment: Antibacterial activity against Staphylococcus aureus ATCC 25923 after 24 hrs by two fold dilution technique; conditions: ATCC 25923, 24 h; in short: as §5
Talaromyces marneffei [13] = experiment: Ratio of MFC to MIC for Penicillium marneffei; in short: as §1
Klebsiella pneumoniae [14] = experiment: Antibacterial activity against Klebsiella pneumoniae after 24 hrs by disc diffusion method; in short: as §3
[15] = test system: Trichophyton mentagrophytes; experiment: Antifungal activity against Trichophyton mentagrophytes after 48 hrs by two fold dilution technique; in short: as §2
Pseudomonas aeruginosa [16] = experiment: Antibacterial activity against Pseudomonas aeruginosa ATCC 27853 after 24 hrs by disc diffusion method; in short: as §3
Pseudomonas aeruginosa [17] = experiment: Antibacterial activity against Pseudomonas aeruginosa ATCC 27853 after 24 hrs by two fold dilution technique; conditions: ATCC 27853, 24 h; in short: as §5
Klebsiella pneumoniae [18] = experiment: Antibacterial activity against Klebsiella pneumoniae after 24 hrs by two fold dilution technique; in short: as §5
Talaromyces marneffei [19] = experiment: Antifungal activity against Penicillium marneffei after 48 hrs by two fold dilution technique; in short: as §2
Talaromyces marneffei [20] = experiment: Antifungal activity against Penicillium marneffei after 48 hrs by disk diffusion method; in short: as §4
Aspergillus fumigatus [21] = experiment: Antifungal activity against Aspergillus fumigatus after 48 hrs by disk diffusion method; in short: as §4
Candida albicans [22] = experiment: Ratio of MFC to MIC for Candida albicans; in short: as §1
[23] = test system: Trichophyton mentagrophytes; experiment: Antifungal activity against Trichophyton mentagrophytes after 48 hrs by disk diffusion method; in short: as §4
Escherichia coli [24] = experiment: Antibacterial activity against Escherichia coli ATCC 25922 after 24 hrs by disc diffusion method; in short: as §3
Streptococcus pyogenes [25] = experiment: Antibacterial activity against Streptococcus pyogenes after 18 to 24 hrs
Aspergillus fumigatus [26] = experiment: Antifungal activity against Aspergillus fumigatus after 48 hrs by two fold dilution technique; in short: as §2
Escherichia coli [27] = experiment: Antibacterial activity against Escherichia coli ATCC 25922 after 24 hrs by two fold dilution technique; conditions: ATCC 25922, 24 h; in short: as §5

| MIC (Candida albicans [4]) | MIC (Streptococcus pyogenes [11]) | MIC (Staphylococcus aureus [12]) | MIC [15] | MIC (Pseudomonas aeruginosa [17]) | MIC (Klebsiella pneumoniae [18]) | Structure (SMILES) | Ratio (Aspergillus fumigatus [1]) | MBC (Staphylococcus aureus [2]) | MBC (Pseudomonas aeruginosa [3]) | MFC (Candida albicans [4]) | diameter of the inhibition zone (DIZ) (Staphylococcus aureus [5]) | MBC (Klebsiella pneumoniae [6]) | diameter of the inhibition zone (DIZ) (Streptococcus pyogenes [7]) | Ratio [8] | diameter of the inhibition zone (DIZ) (Candida albicans [9]) | MBC (Escherichia coli [10]) | Ratio (Talaromyces marneffei [13]) | diameter of the inhibition zone (DIZ) (Klebsiella pneumoniae [14]) | MFC [15] | diameter of the inhibition zone (DIZ) (Pseudomonas aeruginosa [16]) | further results |
| --- | --- | --- | --- | --- | --- | --- | --- | --- | --- | --- | --- | --- | --- | --- | --- | --- | --- | --- | --- | --- | --- |
| 6.25 µg/mL (≈ 15.1 µM) | 12.5 µg/mL (≈ 30.2 µM) | 12.5 µg/mL (≈ 30.2 µM) | 6.25 µg/mL (≈ 15.1 µM) | 12.5 µg/mL (≈ 30.2 µM) | 25 µg/mL (≈ 60.4 µM) | CCCCCCCC/C=C\CCCCCCCc1nnc(Nc2ccccc2)s1 | 4 | 25 µg/mL (≈ 60.4 µM) | 25 µg/mL (≈ 60.4 µM) | 12.5 µg/mL (≈ 30.2 µM) | 12.9 mm | 50 µg/mL (≈ 121 µM) | 13.1 mm | 2 | 27.2 mm | 50 µg/mL (≈ 121 µM) | 2 | 12.1 mm | 12.5 µg/mL (≈ 30.2 µM) | 16.3 mm | MFC (Talaromyces marneffei [19]): 12.5 µg/mL (≈ 30.2 µM); MIC (Talaromyces marneffei [19]): 6.25 µg/mL (≈ 15.1 µM); diameter of the inhibition zone (DIZ) (Talaromyces marneffei [20]): 16.1 mm; diameter of the inhibition zone (DIZ) (Aspergillus fumigatus [21]): 23.8 mm; Ratio (Candida albicans [22]): 2; diameter of the inhibition zone (DIZ) [23]: 20.3 mm; diameter of the inhibition zone (DIZ) (Escherichia coli [24]): 14.8 mm; MBC (Streptococcus pyogenes [25]): 100 µg/mL (≈ 242 µM); MFC (Aspergillus fumigatus [26]): 25 µg/mL (≈ 60.4 µM); MIC (Aspergillus fumigatus [26]): 6.25 µg/mL (≈ 15.1 µM); MIC (Escherichia coli [27]): 25 µg/mL (≈ 60.4 µM) |
| 12.5 µg/mL (≈ 30.2 µM) | 6.25 µg/mL (≈ 15.1 µM) | 12.5 µg/mL (≈ 30.2 µM) | 25 µg/mL (≈ 60.4 µM) | 6.25 µg/mL (≈ 15.1 µM) | 6.25 µg/mL (≈ 15.1 µM) | CCCCC/C=C\CC[C@H](O)CCCCCCCc1nnc(Nc2ccccc2)o1 | 2 | 12.5 µg/mL (≈ 30.2 µM) | 50 µg/mL (≈ 121 µM) | 25 µg/mL (≈ 60.4 µM) | 21.1 mm | 25 µg/mL (≈ 60.4 µM) | 20.1 mm | 2 | 23.2 mm | 25 µg/mL (≈ 60.4 µM) | 4 | 20.2 mm | 50 µg/mL (≈ 121 µM) | 19.4 mm | MFC (Talaromyces marneffei [19]): 100 µg/mL (≈ 242 µM); MIC (Talaromyces marneffei [19]): 25 µg/mL (≈ 60.4 µM); diameter of the inhibition zone (DIZ) (Talaromyces marneffei [20]): 16.3 mm; diameter of the inhibition zone (DIZ) (Aspergillus fumigatus [21]): 21.6 mm; Ratio (Candida albicans [22]): 2; diameter of the inhibition zone (DIZ) [23]: 18.7 mm; diameter of the inhibition zone (DIZ) (Escherichia coli [24]): 21.6 mm; MBC (Streptococcus pyogenes [25]): 25 µg/mL (≈ 60.4 µM); MFC (Aspergillus fumigatus [26]): 50 µg/mL (≈ 121 µM); MIC (Aspergillus fumigatus [26]): 25 µg/mL (≈ 60.4 µM); MIC (Escherichia coli [27]): 6.25 µg/mL (≈ 15.1 µM) |
| 6.25 µg/mL (≈ 15.7 µM) | 25 µg/mL (≈ 62.9 µM) | 12.5 µg/mL (≈ 31.4 µM) | 12.5 µg/mL (≈ 31.4 µM) | 12.5 µg/mL (≈ 31.4 µM) | 12.5 µg/mL (≈ 31.4 µM) | CCCCCCCC/C=C\CCCCCCCc1nnc(Nc2ccccc2)o1 | 2 | 50 µg/mL (≈ 126 µM) | 50 µg/mL (≈ 126 µM) | 25 µg/mL (≈ 62.9 µM) | 15.3 mm | 50 µg/mL (≈ 126 µM) | 15.6 mm | 2 | 26.1 mm | 50 µg/mL (≈ 126 µM) | 4 | 14.9 mm | 25 µg/mL (≈ 62.9 µM) | 19.3 mm | MFC (Talaromyces marneffei [19]): 25 µg/mL (≈ 62.9 µM); MIC (Talaromyces marneffei [19]): 6.25 µg/mL (≈ 15.7 µM); diameter of the inhibition zone (DIZ) (Talaromyces marneffei [20]): 15.9 mm; diameter of the inhibition zone (DIZ) (Aspergillus fumigatus [21]): 23.1 mm; Ratio (Candida albicans [22]): 4; diameter of the inhibition zone (DIZ) [23]: 20.2 mm; diameter of the inhibition zone (DIZ) (Escherichia coli [24]): 17.5 mm; MBC (Streptococcus pyogenes [25]): 25 µg/mL (≈ 62.9 µM); MFC (Aspergillus fumigatus [26]): 12.5 µg/mL (≈ 31.4 µM); MIC (Aspergillus fumigatus [26]): 6.25 µg/mL (≈ 15.7 µM); MIC (Escherichia coli [27]): 12.5 µg/mL (≈ 31.4 µM) |
| 25 µg/mL (≈ 83.5 µM) | 12.5 µg/mL (≈ 41.7 µM) | 6.25 µg/mL (≈ 20.9 µM) | 12.5 µg/mL (≈ 41.7 µM) | 12.5 µg/mL (≈ 41.7 µM) | 12.5 µg/mL (≈ 41.7 µM) | C=CCCCCCCCCc1nnc(Nc2ccccc2)o1 | 4 | 25 µg/mL (≈ 83.5 µM) | 50 µg/mL (≈ 167 µM) | 50 µg/mL (≈ 167 µM) | 17.7 mm | 25 µg/mL (≈ 83.5 µM) | 18 mm | 4 | 24.2 mm | 50 µg/mL (≈ 167 µM) | 2 | 16.8 mm | 50 µg/mL (≈ 167 µM) | 17.3 mm | MFC (Talaromyces marneffei [19]): 25 µg/mL (≈ 83.5 µM); MIC (Talaromyces marneffei [19]): 12.5 µg/mL (≈ 41.7 µM); diameter of the inhibition zone (DIZ) (Talaromyces marneffei [20]): 15.2 mm; diameter of the inhibition zone (DIZ) (Aspergillus fumigatus [21]): 20.8 mm; Ratio (Candida albicans [22]): 2; diameter of the inhibition zone (DIZ) [23]: 16.9 mm; diameter of the inhibition zone (DIZ) (Escherichia coli [24]): 19.8 mm; MBC (Streptococcus pyogenes [25]): 50 µg/mL (≈ 167 µM); MFC (Aspergillus fumigatus [26]): 100 µg/mL (≈ 334 µM); MIC (Aspergillus fumigatus [26]): 25 µg/mL (≈ 83.5 µM); MIC (Escherichia coli [27]): 12.5 µg/mL (≈ 41.7 µM) |

— ChEMBL document CHEMBL1155415, “Synthesis, characterization, and in vitro antimicrobial activities of 5-alkenyl/hydroxyalkenyl-2-phenylamine-1,3,4-oxadiazoles and thiadiazoles” (2010)
